From ChEMBL document CHEMBL4304816, “A Novel Biphenyl-based Chemotype of Retinoid X Receptor Ligands Enables Subtype and Heterodimer Preferences” (ACS Med Chem Lett, 2019)
pEC50: −log10 of the molar value. Calls of active or inactive are those of the source. The calls are words filed in the database; no cut-off is given here.

Legend:
Assay type in all cases: cell-based
[1] = target: T1, Peroxisome proliferator-activated receptor delta (Homo sapiens) (UniProt Q03181); assay: Agonist activity at Gal4-LBD fused PPARbeta (unknown origin) expressed in HEK293T cells at 10 uM after 14 to 16 hrs by dual-Glo luciferase assay
T1 sequence (whole entry): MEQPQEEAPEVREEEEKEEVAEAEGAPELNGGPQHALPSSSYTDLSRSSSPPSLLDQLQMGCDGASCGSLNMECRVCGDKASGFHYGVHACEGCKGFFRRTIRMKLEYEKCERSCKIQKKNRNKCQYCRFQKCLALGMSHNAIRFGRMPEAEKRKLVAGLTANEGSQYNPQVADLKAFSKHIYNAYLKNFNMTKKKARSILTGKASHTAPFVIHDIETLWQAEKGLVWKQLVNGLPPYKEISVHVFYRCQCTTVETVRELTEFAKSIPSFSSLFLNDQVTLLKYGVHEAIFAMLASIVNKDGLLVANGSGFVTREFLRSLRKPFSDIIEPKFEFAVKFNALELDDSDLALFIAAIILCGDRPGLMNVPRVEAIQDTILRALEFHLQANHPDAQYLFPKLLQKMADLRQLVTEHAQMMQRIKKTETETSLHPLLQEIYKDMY
Summary of the method: (§1)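 Gal4-hybrid reporter gene selectivity panel of related nuclear receptors (PPARα/β/γ, RARα/β/γ) in HEK293T cells. Activity is read as mean fold activation versus 0.1% DMSO vehicle, n ≥ 2.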

[2] = target: T2, Retinoic acid receptor RXR-alpha (Homo sapiens, UniProt P19793); assay: Agonist activity at Gal4-LBD fused RXRalpha (unknown origin) expressed in HEK293T cells after 14 to 16 hrs by dual-Glo luciferase assay
T2 sequence (P19793 whole entry): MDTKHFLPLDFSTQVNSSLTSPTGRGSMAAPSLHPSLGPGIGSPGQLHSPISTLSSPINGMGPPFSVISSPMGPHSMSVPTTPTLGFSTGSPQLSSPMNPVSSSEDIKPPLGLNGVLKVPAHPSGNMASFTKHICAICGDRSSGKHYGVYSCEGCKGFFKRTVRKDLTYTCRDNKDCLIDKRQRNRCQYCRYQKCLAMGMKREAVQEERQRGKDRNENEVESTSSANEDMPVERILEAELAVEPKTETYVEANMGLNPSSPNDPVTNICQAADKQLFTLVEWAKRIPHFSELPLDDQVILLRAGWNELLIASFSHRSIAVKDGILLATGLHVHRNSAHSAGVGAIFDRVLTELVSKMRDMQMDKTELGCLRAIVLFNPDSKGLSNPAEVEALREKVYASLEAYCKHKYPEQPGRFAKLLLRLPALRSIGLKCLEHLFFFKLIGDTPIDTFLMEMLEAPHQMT
Summary of the method: (§2)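 Gal4-hybrid RXRα/β/γ reporter gene assays in HEK293T cells. Fold activation is the maximal fold activation versus 0.1% DMSO.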

[3] = target: T3, Retinoic acid receptor alpha (Homo sapiens) (UniProt P10276); assay: Agonist activity at Gal4-LBD fused RARalpha (unknown origin) expressed in HEK293T cells at 10 uM after 14 to 16 hrs by dual-Glo luciferase assay; summary of the method: as §1
T3 sequence (whole entry): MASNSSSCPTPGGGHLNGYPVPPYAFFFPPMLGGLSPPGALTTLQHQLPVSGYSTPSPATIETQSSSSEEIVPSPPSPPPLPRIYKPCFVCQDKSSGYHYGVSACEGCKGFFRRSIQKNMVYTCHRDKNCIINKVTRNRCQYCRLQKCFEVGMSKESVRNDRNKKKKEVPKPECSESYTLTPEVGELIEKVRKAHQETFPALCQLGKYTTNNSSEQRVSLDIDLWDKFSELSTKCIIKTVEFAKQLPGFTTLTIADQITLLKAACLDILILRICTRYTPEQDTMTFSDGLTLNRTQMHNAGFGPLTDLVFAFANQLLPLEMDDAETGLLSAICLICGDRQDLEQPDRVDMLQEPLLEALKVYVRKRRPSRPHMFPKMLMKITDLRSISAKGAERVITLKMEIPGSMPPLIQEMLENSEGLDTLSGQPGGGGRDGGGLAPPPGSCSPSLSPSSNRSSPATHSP

[4] = target: T4, Retinoic acid receptor RXR-alpha (Homo sapiens) (UniProt P19793); assay: Agonist activity at Gal4-LBD fused RXRalpha (unknown origin) expressed in HEK293T cells at 10 uM after 14 to 16 hrs by dual-Glo luciferase assay
T4 sequence (whole entry): T2 sequence (P19793 whole entry)

[5] = target: T4, Retinoic acid receptor RXR-alpha (Homo sapiens); assay: Agonist activity at Gal4-LBD fused RXRalpha (unknown origin) expressed in HEK293T cells assessed as fold activation at 10 uM after 14 to 16 hrs by dual-Glo luciferase assay relative to untreated control; summary of the method: as §2
[6] = target: T5, Peroxisome proliferator-activated receptor alpha (Homo sapiens) (UniProt Q07869); assay: Agonist activity at Gal4-LBD fused PPARalpha (unknown origin) expressed in HEK293T cells at 20 uM after 14 to 16 hrs by dual-Glo luciferase assay; summary of the method: as §1
T5 sequence (whole entry): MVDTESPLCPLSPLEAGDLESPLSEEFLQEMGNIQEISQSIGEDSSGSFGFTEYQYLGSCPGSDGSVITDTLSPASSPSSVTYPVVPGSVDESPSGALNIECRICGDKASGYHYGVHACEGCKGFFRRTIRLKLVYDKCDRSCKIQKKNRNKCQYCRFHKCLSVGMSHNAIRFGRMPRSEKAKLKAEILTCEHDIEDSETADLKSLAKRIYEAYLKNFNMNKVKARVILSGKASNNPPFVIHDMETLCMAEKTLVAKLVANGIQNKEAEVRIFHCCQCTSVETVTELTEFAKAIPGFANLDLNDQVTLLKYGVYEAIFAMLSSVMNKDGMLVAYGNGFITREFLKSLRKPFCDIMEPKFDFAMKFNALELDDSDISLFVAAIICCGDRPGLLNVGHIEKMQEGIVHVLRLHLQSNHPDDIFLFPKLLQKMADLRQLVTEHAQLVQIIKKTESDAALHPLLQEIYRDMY

Activity [1] | pEC50 [2] | Activity [3] | Activity [4] | fold change (FC) [5] | Activity [6] | Structure (SMILES)
Active | 6.68 | Active | – | – | – | Cc1cc(-c2cc(C(F)(F)F)cc(C(F)(F)F)c2)ccc1CC(=O)O
Active | – | Active | inactive | 3 | – | Cc1cc(-c2cc(C(C)(C)C)cc(C(C)(C)C)c2)ccc1C(=O)O
– | 5.10 | – | – | – | Active | Cc1cc(-c2ccc(C(=O)O)cc2)cc(C(C)(C)C)c1
